Measured values reported in ChEMBL document CHEMBL4411297, “Discovery, synthesis and anti-atherosclerotic activities of a novel selective sphingomyelin synthase 2 inhibitor” (Eur J Med Chem, 2019).
pIC50: −log10 of the molar value. Active and inactive are the calls of the source. The rule behind the calls is not given here.

Tests used:
[1] = system: Mus musculus; assay: Anti-atherosclerotic activity in apoE knockout mouse fed with western-type diet assessed as reduction in plasma SM level at 12.5 mg/kg/day, ig for 7 weeks relative to control; type: functional; design: scale not given: the % may be the effect or the level left
Outline: (§1)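 ApoE KO mice on Western-type diet, dosed by gavage at 12.5 or 40 mg/kg/day for 7 weeks, n = 10. Blood collected at 20 weeks of age. Plasma SM measured by a previously reported method. ALT and AST read on an automated biochemical analyzer.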

[2] = system: Mus musculus; assay: Anti-atherosclerotic activity in apoE knockout mouse fed with western-type diet assessed as reduction in CD11b+/CD11c+ dendritic cells at 40 mg/kg/day, ig for 7 weeks by flow cytometric analysis relative to control; type: functional; design: scale not given: the % may be the effect or the level left
Outline: (§2)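 ApoE KO mice started at 8 weeks old on Western-type diet for 6 weeks. Then dosed by gavage daily with vehicle, 12.5 or 40 mg/kg for 7 weeks with the diet continued, 10 mice per group. Blood single-cell suspensions stained with antibodies in PBS and analysed by flow cytometry. Mean ± SD, n = 5.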

[3] = Tmax in C57BL/6J mouse at 50 mg/kg/day, ig by HPLC-MS/MS analysis; type: ADME, organism-based; conditions: in vivo, po
Outline: (§3)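 Male C57BL/6J mice (6–8 weeks, ~20 g), fasted 12 h, given a single intragastric dose of 25, 50 or 100 mg/kg in 10% DMSO/30% PEG/0.9% NaCl. Retro-orbital blood at 5 min to 8 h; plasma protein-precipitated with methanol plus internal standard, assayed by LC-MS/MS; noncompartmental analysis. Mean ± SD, n = 6.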

[4] = system: Mus musculus; assay: Anti-atherosclerotic activity in ig dosed apoE knockout mouse fed with western-type diet assessed as reduction in plasma sphingomyelin level; type: functional, organism-based; outline: as §1
[5] = system: Mus musculus; assay: Effect on plasma AST level in apoE knockout mouse fed with western-type diet at 12.5 to 40 mg/kg/day, ig for 7 weeks; type: ADME, organism-based; conditions: in vivo, po, 1176 h; outline: as §1
[6] = AUC (0 to 8 hrs) in C57BL/6J mouse at 25 mg/kg/day, ig by HPLC-MS/MS analysis; type: ADME, organism-based; design: dose 25 mg/kg/day, time < 8 hr, route intragastric; conditions: in vivo, po
Outline: (§4)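 Male C57BL/6J mice, six to eight weeks old, about 20 g, fasted 12 h with free water. Given a single intragastric dose of 25, 50 or 100 mg/kg in 10% DMSO/30% PEG-100/0.9% NaCl. Blood taken retro-orbitally at 5 min to 8 h. Plasma protein-precipitated with methanol plus internal standard, then HPLC-MS/MS on a C18 column. Noncompartmental analysis, n = 6.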

[7] = biological target: T1, Phosphatidylcholine:ceramide cholinephosphotransferase 1 (Homo sapiens, UniProt Q86VZ5); assay: (§5) Inhibition of purified SMS1 (unknown origin) using C6-NBD-Ceramide and DMPC as substrates preincubated for 5 mins followed by substrate addition and measured after 30 mins by TLC or HPLC method
T1 sequence (Q86VZ5 whole entry): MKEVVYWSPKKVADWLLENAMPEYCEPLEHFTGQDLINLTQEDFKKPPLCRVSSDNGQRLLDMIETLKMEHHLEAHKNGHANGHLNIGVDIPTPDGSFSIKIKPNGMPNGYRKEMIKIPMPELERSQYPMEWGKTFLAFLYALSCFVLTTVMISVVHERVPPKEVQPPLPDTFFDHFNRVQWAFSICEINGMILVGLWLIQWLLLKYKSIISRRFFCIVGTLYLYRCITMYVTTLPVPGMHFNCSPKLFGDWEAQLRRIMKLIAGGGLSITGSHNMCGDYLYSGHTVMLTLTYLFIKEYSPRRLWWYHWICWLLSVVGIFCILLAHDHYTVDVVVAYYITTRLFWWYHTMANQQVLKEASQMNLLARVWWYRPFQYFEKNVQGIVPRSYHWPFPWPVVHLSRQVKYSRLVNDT
Outline: (§6)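 Purified SMS1 or SMS2 in DDM detergent buffer; inhibitor in DMSO pre-incubated 5 min at room temperature, then C6-NBD-ceramide and DMPC added, 30 min at 37 °C; ethanol quench, TLC or HPLC read-out. Activity expressed as percent of no-inhibitor vehicle; IC50 from ten (SMS1) or eight (SMS2) concentrations, mean ± SD, n = 3.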

[8] = biological target: T2, Phosphatidylcholine:ceramide cholinephosphotransferase 1 (Homo sapiens) (UniProt Q86VZ5); assay: as §5; outline: as §6
T2 sequence (whole entry): T1 sequence (Q86VZ5 whole entry)

[9] = Ratio of drug level in liver to plasma in C57BL/6J mouse at 100 mg/kg/day, ig qd for 7 days measured on day 7; type: ADME, organism-based; conditions: po
Outline: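 C57BL/6J mice dosed intragastrically at 100 mg/kg once daily for 7 days; compound levels in liver and blood measured on day 7, n = 5.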

[10] = system: Mus musculus; assay: Anti-atherosclerotic activity in apoE knockout mouse fed with western-type diet assessed as reduction in lesions in whole aorta at 12.5 mg/kg/day, ig for 7 weeks by oil-red O staining-based assay relative to control; type: functional; design: scale not given: the % may be the effect or the level left
Outline: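 ApoE KO mice fed Western-type diet, then given 12.5 or 40 mg/kg/day by gavage in 30% PEG-400/10% DMSO/0.9% NaCl for 7 weeks. Aortic root: H&E-stained 4 µm sections, mean lesion area from 6 sections per animal. Whole aorta: en face Oil Red O staining, percentage of area stained. Compared with vehicle, n = 10.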

[11] = Apparent oral clearance in C57BL/6J mouse at 100 mg/kg/day, ig by HPLC-MS/MS analysis; type: ADME, organism-based; conditions: in vivo; outline: as §4
[12] = AUC (0 to infinity) in C57BL/6J mouse at 25 mg/kg/day, ig by HPLC-MS/MS analysis; type: ADME, organism-based; design: dose 25 mg/kg/day, time infinity, route intragastric; conditions: in vivo, po; outline: as §4
[13] = AUC (0 to infinity) in C57BL/6J mouse at 100 mg/kg/day, ig by HPLC-MS/MS analysis; type: ADME, organism-based; design: dose 100 mg/kg/day, route intragastric, time infinity; conditions: in vivo, po; outline: as §4
[14] = system: Mus musculus; assay: Anti-atherosclerotic activity in apoE knockout mouse fed with western-type diet assessed as reduction in CD11b+/CD11c+ dendritic cells at 12.5 mg/kg/day, ig for 7 weeks by flow cytometric analysis; type: functional, organism-based; outline: as §2
[15] = MRT (0 to infinity) in C57BL/6J mouse at 50 mg/kg/day, ig by HPLC-MS/MS analysis; type: ADME, organism-based; conditions: in vivo, po; outline: as §3
[16] = Apparent volume of distribution during terminal phase in C57BL/6J mouse at 100 mg/kg/day, ig by HPLC-MS/MS analysis; type: ADME, organism-based; conditions: in vivo, po, read-out: Vz/F; outline: as §4
[17] = Cmax in C57BL/6J mouse at 50 mg/kg/day, ig by HPLC-MS/MS analysis; type: ADME, organism-based; design: dose 50 mg/kg/day, route intragastric; conditions: in vivo, po; outline: as §4
[18] = system: Mus musculus; assay: Anti-atherosclerotic activity in apoE knockout mouse fed with western-type diet assessed as reduction in macrophage content at 40 mg/kg/day, ig for 7 weeks by immunostaining assay relative to control; type: functional; design: scale not given: the % may be the effect or the level left
Outline: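 ApoE KO mice on Western-type diet, dosed by gavage at 12.5 or 40 mg/kg/day for 7 weeks. Aortic root sections 4 µm thick immunostained with MOMA-2: primary antibody 1 h at room temperature, biotinylated secondary, HRP-streptavidin, DAB, hematoxylin counterstain. Stained area quantified and expressed relative to vehicle.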

[19] = Half life in C57BL/6J mouse at 100 mg/kg/day, ig by HPLC-MS/MS analysis; type: ADME, organism-based; conditions: in vivo, po; outline: as §4
[20] = system: Mus musculus; assay: Anti-atherosclerotic activity in apoE knockout mouse fed with western-type diet assessed as reduction in lymphocyte count at 40 mg/kg/day, ig for 7 weeks by flow cytometric analysis relative to control; type: functional; design: scale not given: the % may be the effect or the level left; outline: as §2

`CCc1ccccc1COc1ccccc1C(=O)Nc1cccnc1` gave an Activity [1] of 25%, an Activity [2] of 57% and a Tmax [3] of 4.8 min. The Activity [4] was “Dose-dependent effect”, the Activity [5] was “Non-Toxic” and the AUC at 8 h [6] was 1990 ng·h/mL. The pIC50 [7] was 3.87, the inhibition [8] was “Dose-dependent effect” and the Kp at 168 h [9] was 5. The Activity [10] was 32%, the CL/F [11] was 143 mL/min and the AUC(0-inf) [12] was 2360 ng·h/mL. For the same compound, the AUC(0-inf) [13] was 14500 ng·h/mL, the Activity [14] was “inactive” and the MRT inf [15] was 2.28 h. The Vd/F [16] was 28.8 L, the Cmax [17] was 6120 ng/mL and the Activity [18] was 55%. It also gave a half-life [19] of 2.51 h and an Activity [20] of 24%.
